In PMC5609789 (Drug Design, Development and Therapy, 2017):

Columns and labels:
Assay type in all cases: cell-based
[1] = tested on: EJ-28 urinary bladder cancer cells; assay: MTT cell viability assay, EJ-28; settings: Homo sapiens, EJ-28, 24 h, read-out: IC50, Bladder carcinoma (EJ-28)
How it was run: (§1)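 Cells grown in RPMI 1640 with 10% FBS, penicillin and streptomycin at 37°C, 5% CO2. DMSO stocks were 10.0 mM. Seeded in triplicate at 1.0×10^4 cells/well; after 24 h, dosed 5.0–50.0 μM for 24 h. MTT (5.0 mg/mL) was added for 2 h at 37°C in the dark, formazan dissolved in DMSO, A579 read against 650 nm. IC50 reported as mean ± SEM, n=3. Not assigned if viability stayed above 50% at 50 μM.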

[2] = tested on: HSC-4 oral squamous cancer cells; assay: MTT cell viability assay, HSC-4; settings: Homo sapiens, HSC-4, 24 h, read-out: IC50, Oral squamous carcinoma (HSC-4)
How it was run: (§2)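 Cultured in DMEM with 10% FBS, penicillin/streptomycin, 37°C, 5% CO2. Cells plated in triplicate at 1.0×10^4/well. After 24 h, test compound was added at 5.0–50.0 μM (from 10.0 mM DMSO stocks) for 24 h. MTT reduction ran 2 h at 37°C in the dark, formazan was dissolved in DMSO, absorbance 579 nm (reference 650 nm). IC50 given as mean ± SEM (n=3), not assigned when viability remained >50% at 50 μM.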

[3] = tested on: MDA-MB-231 breast cancer cells; assay: MTT cell viability assay, MDA-MB-231; settings: Homo sapiens; for IC20: MDA-MB-231, read-out: IC20 (20% inhibitory concentration) on MDA-MB-231 cell line
How it was run: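 MDA-MB-231 cells (ATCC) grown in RPMI 1640 with 10% FBS, penicillin/streptomycin, 37°C, 5% CO2. Seeded in triplicate at 1.0×10^4 cells/well, then after 24 h exposed to 5.0–50.0 μM test compound (10.0 mM DMSO stock) for 24 h. MTT (5.0 mg/mL) was added for 2 h at 37°C in the dark, formazan dissolved in DMSO, and absorbance read at 579 nm (reference 650 nm). Mean ± SEM, n=3.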

[4] = tested on: human mammary epithelial cells (HMECs); assay: MTT cell viability assay, HMEC normal control; settings: 24 h, read-out: IC50, HMECs (normal cells)
How it was run: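 Normal human mammary epithelial cells kept in mammary epithelial growth medium at 37°C, 5% CO2. Test compound was applied for 24 h over 5.0–50.0 μM (10.0 mM DMSO stocks), and viability was measured by MTT: 2 h in the dark at 37°C, DMSO solubilisation, read at 579/650 nm. Mean ± SEM of n=3; no IC50 assigned if viability stayed above 50% at 50 μM.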

[5] = tested on: HepG2 liver cancer cells; assay: MTT cell viability assay, HepG2; settings: Homo sapiens, HepG2, 24 h, read-out: IC50, Hepatocyte carcinoma (HepG2)
How it was run: as §2

[6] = tested on: PC-3 prostate cancer cells; assay: MTT cell viability assay, PC-3; settings: Homo sapiens, 24 h, read-out: IC50, Prostate carcinoma (PC-3)
How it was run: as §1

[7] = tested on: MCF-7 breast cancer cells; assay: MTT cell viability assay, MCF-7; settings: Homo sapiens, MCF7, 24 h, read-out: IC50, Breast adenocarcinoma (MCF-7)
How it was run: as §1

[8] = tested on: RT-112 urinary bladder cancer cells; assay: MTT cell viability assay, RT-112; settings: Homo sapiens, RT-112, 24 h, read-out: IC50, Bladder carcinoma (RT-112)
How it was run: as §1

Structure (SMILES) | IC50 [1] | IC50 [2] | IC20 [3] | IC50 [4] | IC50 [5] | IC50 [6] | IC50 [7] | IC50 [8] | IC50 ([3]; MDA-MB-231, 24 h, read-out: IC50, Breast adenocarcinoma (MDA-MB-231))
C=CCc1cc(OC)c(O)c(OC)c1 [compound 2, 4-Allyl-2,6-dimethoxyphenol] | > 50 µM | > 50 µM | 48 µM | > 50 µM | > 50 µM | > 50 µM | > 50 µM | > 50 µM | 
C=CCc1ccc(OC)cc1 [compound 5, 4-allyl anisole] | > 50 µM | > 50 µM | 32 µM | > 50 µM | > 50 µM | > 50 µM | > 50 µM | > 50 µM | > 50 µM
